Source: PubChem BioAssay AID623985 (Broad Institute, 2012)

The molecules below were run against PvdQ acylase (Pseudomonas aeruginosa) (assay: PvdQ acylase enzyme activity blockers – biochemical, fluorescence, plate reader, dry powder, set 2, dose response (AID 623985)). Settings: purified PvdQ, 4-MU laurate fluorescence, 60 min.
How it was run: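 Material: purified P. aeruginosa PvdQ; Quantity: 0.02 µM PvdQ; Medium: 50 mM Tris pH 8.0, 50 mM NaCl, 0.2 mM TCEP, Triton X-100; Reagent: 4-methylumbelliferone laurate substrate at 0.8 mM final; Timing: 30 min pre-incubation plus 60 min reaction, room temperature; Technique: 4-methylumbelliferone fluorescence, excitation 303–367 nm, emission 440–460 nm.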

CCCCC(C#N)c1ccc(Cl)cc1Cl (stereo unspecified) and CCCCC(C#N)c1ccc(Cl)cc1F (stereo unspecified) are within 1.5-fold of each other in AC50: 281 nM for the first, 315 nM for the second.

Cc1ccc(C(C#N)c2ccc(F)cc2)nc1C#N (stereo unspecified) and Cc1ccc(C(C#N)c2ccc(Cl)cc2)nc1C#N (stereo unspecified) are within 1.5-fold of each other in AC50: 96.6 nM for the first, 69.7 nM for the second.

Compared with N#CC(c1cccc(Cl)n1)c1ccc(Cl)cc1Cl (stereo unspecified), N#CC(c1cccc(Cl)n1)c1ccc(Cl)cc1F (stereo unspecified) is 7.6-fold lower in AC50: 170 nM for the first, 22.4 nM for the second.

N#CC(c1ccc(F)cc1)c1cccc(C(F)(F)F)n1 (stereo unspecified) and N#CC(c1ccc(Cl)cc1)c1cccc(C(F)(F)F)n1 (stereo unspecified) are within 1.5-fold of each other in AC50: 5.02 nM for the first, 4.16 nM for the second.

Going from CCCC(C#N)c1ccc(Cl)cc1 (stereo unspecified) to CCCCC(C#N)c1ccc(Cl)cc1 (stereo unspecified), the AC50 falls from 293 nM to 56.9 nM (5.1-fold).

Compared with Cc1ccc(C(C#N)c2ccc(Cl)cc2)nc1 (stereo unspecified), N#CC(c1ccc(Cl)cc1)c1ccc(Cl)cn1 (stereo unspecified) is 2-fold lower in AC50: 150 nM for the first, 73.3 nM for the second.

Compared with N#CC(c1ccc(Cl)cc1)c1cccc(Cl)n1 (stereo unspecified), Cc1cccc(C(C#N)c2ccc(Cl)cc2)n1 (stereo unspecified) is 9.1-fold higher in AC50: 17.9 nM for the first, 162 nM for the second.

Compared with N#Cc1cccc(C(C#N)c2ccccc2OC(F)(F)F)n1 (stereo unspecified), N#CC(c1cccc(Cl)n1)c1ccccc1OC(F)(F)F (stereo unspecified) is 3.3-fold higher in AC50: 227 nM for the first, 754 nM for the second.

Going from COc1cccc(C(C#N)c2ccc(F)cc2)n1 (stereo unspecified) to N#Cc1cccc(C(C#N)c2ccc(Cl)cc2)n1 (stereo unspecified), the AC50 falls from 124 nM to 60.6 nM (2-fold).

First: N#CC(c1ccc(Cl)cc1)c1ccc(C(F)(F)F)cn1 (stereo unspecified)
Second: N#CC(c1ccc(Cl)cc1)c1ccc(C(F)(F)F)c(Cl)n1 (stereo unspecified)
The AC50 of the first is 3.6-fold lower: 171 nM for the first, 609 nM for the second.

Going from N#CC(c1cccc(C(F)(F)F)n1)c1ccccc1OC(F)(F)F (stereo unspecified) to N#CC(c1ccc(C(F)(F)F)c(Cl)n1)c1ccccc1OC(F)(F)F (stereo unspecified), the AC50 rises from 376 nM to 597 nM (1.6-fold).

Going from N#CC(c1ccc(F)cc1)c1ccc(C(F)(F)F)c(Cl)n1 (stereo unspecified) to N#CC(c1ccc(C(F)(F)F)cc1)c1ccc(C(F)(F)F)c(Cl)n1 (stereo unspecified), the AC50 rises from 548 nM to 2950 nM (5.4-fold).

First: CCCCC(C#N)c1ccc(C(F)(F)F)cc1 (stereo unspecified)
Second: CCCCC(C#N)c1ccc(F)cc1 (stereo unspecified)
The AC50 of the first is 35-fold higher: 1590 nM for the first, 45.5 nM for the second.

Going from N#CC(c1cccc(C(F)(F)F)n1)c1ccc(Cl)cc1F (stereo unspecified) to N#CC(c1ccc(C(F)(F)F)c(Cl)n1)c1ccc(Cl)cc1F (stereo unspecified), the AC50 rises from < 3 nM to 484 nM.

Compared with CC(C#N)(c1ccc(Cl)cc1)c1ccc(C(F)(F)F)cn1 (stereo unspecified), N#CC(c1ccc(C(F)(F)F)cc1)c1cccc(Cl)n1 (stereo unspecified) is 3.4-fold lower in AC50: 1230 nM for the first, 357 nM for the second.

Going from N#Cc1ccc(C(C#N)c2ccc(Cl)cc2Cl)nc1 (stereo unspecified) to N#Cc1cccc(C(C#N)c2ccc(Cl)cc2Cl)n1 (stereo unspecified), the AC50 falls from 1940 nM to 303 nM (6.4-fold).

First: Cc1ccc(C(C#N)c2ccccc2OC(F)(F)F)nc1C#N (stereo unspecified)
Second: N#Cc1cccc(C(C#N)c2ccc(Cl)cc2F)n1 (stereo unspecified)
The AC50 of the first is 7-fold higher: 328 nM for the first, 46.7 nM for the second.

Compared with N#CC(CC1CC1)c1ccc(Cl)cc1 (stereo unspecified), CC(C)CC(C#N)c1ccc(Cl)cc1 (stereo unspecified) is 1.5-fold higher in AC50: 133 nM for the first, 203 nM for the second.

First: N#Cc1ccc(C(C#N)c2ccc(Cl)cc2)nc1 (stereo unspecified)
Second: N#CC(c1ccc(Cl)cc1)c1ncccc1Cl (stereo unspecified)
The AC50 of the first is higher: 1310 nM for the first, < 3 nM for the second.

First: N#CC(c1ccc(Cl)cc1Cl)c1ncccc1Cl (stereo unspecified)
Second: N#CC(c1ccc(C(F)(F)F)c(Cl)n1)c1ccc(Cl)cc1Cl (stereo unspecified)
The AC50 of the first is 17-fold lower: 141 nM for the first, 2440 nM for the second.

In the case of N#CC(c1ccc(C(F)(F)F)cc1)c1cccc(C(F)(F)F)n1 (stereo unspecified), the AC50 is reported as 27 nM.
